Measurements from ChEMBL document CHEMBL6071149, “Synthesis and photo-induced anticancer activity of new 2-phenylethenyl-1H-benzo[e]indole dyes” (Eur J Med Chem, 2024).
Activity calls are given as the source filed them. The rule behind the calls is not given here.

Legend:
[1] = Cytotoxicity against human ARN-8 cells-derived from human A375 cells under dark condition measured after 24 hrs by MTT assay; format: functional, cell-based; details: ARN-8 cell
In short: (§1)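 Cells grown in phenol red-free DMEM with 10 % FBS, penicillin/streptomycin, 37 °C, 5 % CO₂. Compound added 24 h after plating and incubated 4 h. Irradiated cells received 414 nm LED light at 20 mW/cm², 10 J/cm², then were incubated 20 h or 68 h more. Dark plates were run in parallel without irradiation. MTT was added for 4 h, formazan dissolved in 10 % SDS, absorbance read at 570 nm. EC50 ± SD.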

ARN-8 cell [2] = experiment: Induction of apoptosis in human ARN-8 cells-derived from human A375 cells assessed as increase in cleaved BAX level upto 4 uM pretreated for 4 hrs followed by light irradiation of 10 J/cm2 at 414 nm measured after 20 hrs by Western blot analysis; format: functional, cell-based; details: time 24.0 hrs
In short: (§2)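 Compound exposure 4 h, then 414 nm irradiation, then 20 h further incubation. Lysates made in RIPA buffer, separated by SDS-PAGE and blotted to nitrocellulose. Primary antibodies in TBS with 4 % BSA and 0.1 % Tween 20, incubated overnight. Peroxidase secondary antibody with chemiluminescent detection. GAPDH served as loading control.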

ARN-8 cell [3] = experiment: Downregulation of p53 level in human ARN-8 cells-derived from human A375 cells at higher concentration pretreated for 4 hrs followed by light irradiation of 10 J/cm2 at 414 nm measured after 20 hrs by fluorescence based assay; format: functional; details: time 24.0 hrs
G-361 [4] = experiment: Induction of apoptosis in human G361 cells assessed as decrease in Bcl-2 level upto 4 uM pretreated for 4 hrs followed by light irradiation of 10 J/cm2 at 414 nm measured after 20 hrs by Western blot analysis; format: functional, cell-based; details: time 24.0 hrs; in short: as §2
ARN-8 cell [5] = experiment: Induction of apoptosis in human ARN-8 cells-derived from human A375 cells assessed as increase in cleaved PARP-1 level upto 4 uM pretreated for 4 hrs followed by light irradiation of 10 J/cm2 at 414 nm measured after 20 hrs by Western blot analysis; format: functional, cell-based; details: time 24.0 hrs; in short: as §2
[6] = (§3) Selectivity ratio of EC50 for human BJ cells under dark condition measured after 72 hrs by MTT assay to EC50 for human G361 cells pretreated for 4 hrs followed by light irradiation of 10 J/cm2 at 414 nm measured after 68 hrs by MTT assay; format: functional
In short: (§4)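 Ratio of dark EC50 to EC50 after 414 nm irradiation (10 J/cm²). MTT read-out; compound exposure 4 h before irradiation. Each dark value is paired with the matching post-irradiation incubation (20 h or 68 h).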

G-361 [7] = experiment: Induction of ROS production in human G361 cells upto 4 uM pretreated for 4 hrs followed by light irradiation of 5 to 10 J/cm2 measured immediately in presence of N-acetylcysteine by CM-H2DCFA probe based analysis; format: functional, cell-based
In short: (§5)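 Cells loaded next day with 5 µM CM-H₂DCFDA for 30 min, then placed in prewarmed PBS with 5 mM glucose. Compound exposure 4 h, followed by 414 nm irradiation at 5 or 10 J/cm²; dark samples run in parallel. Fluorescence read immediately at 492/530 nm. NAC (5 mM) pretreatment for 10 min gave negative controls. RFU normalised to untreated dark control.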

G-361 [8] = experiment: Cytotoxicity against human G361 cells under dark condition measured after 24 hrs by MTT assay; format: functional, cell-based; details: G-361, 24 h; in short: as §1
G-361 [9] = experiment: Induction of apoptosis in human G361 cells assessed as decrease in Mcl-1 level upto 4 uM pretreated for 4 hrs followed by light irradiation of 10 J/cm2 at 414 nm measured after 20 hrs by Western blot analysis; format: functional, cell-based; details: time 24.0 hrs; in short: as §2
ARN-8 cell [10] = experiment: Induction of cell cycle arrest in human ARN-8 cells-derived from human A375 cells transfected with p53-responsive beta-galactosidase assessed as increase in p53 activation upto 4 uM pretreated for 4 hrs followed by light irradiation of 10 J/cm2 at 414 nm measured after 20 hrs by fluorescence based assay; format: functional; details: time 24.0 hrs
In short: (§6)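 ARN8 cells stably carrying the p53-responsive pRGΔfoslacZ reporter. Increasing compound concentrations for 4 h, then 414 nm irradiation at 2.5, 5, 7.5 or 10 J/cm², then 20 h further incubation. Cells lysed in 0.3 % Triton X-100. After 10 min, 4-methylumbelliferyl β-D-galactopyranoside added at a final 80 µM for 1 h. Fluorescence read at […].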

[11] = as §3, with “ARN-8 cells-derived from human A375” for “BJ”, “24” for “72”, “ARN-8 cells-derived from human A375” for “G361”, “20” for “68”; format: functional, ARN-8 cell; in short: as §4
[12] = (§7) Selectivity ratio of EC50 for human G361 cells under dark condition measured after 72 hrs by MTT assay to EC50 for human G361 cells pretreated for 4 hrs followed by light irradiation of 10 J/cm2 at 414 nm measured after 68 hrs by MTT assay; format: functional; in short: as §4
[13] = Cytotoxicity against human ARN-8 cells-derived from human A375 cells under dark condition measured after 72 hrs by MTT assay; format: functional, cell-based; details: ARN-8 cell; in short: as §1
G-361 [14] = experiment: Induction of DNA fragmentation in human G361 cells at 0.5 uM by Comet assay; format: functional, cell-based
In short: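 G361 cells exposed at 0.5 µM and irradiated at indicated 414 nm doses. Cells trypsinized and embedded in 1 % LMP agarose on slides, lysed 1 h in buffer with 1 % Triton X. Cold electrophoresis solution for 40 min, then electrophoresis at 20 V, 350 mA for 20 min. Neutralised twice for 10 min, stained with SYBR Green 15 min. Percent DNA in comet head and tail scored.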

ARN-8 cell [15] = experiment: Induction of ROS production in human ARN-8 cells-derived from human A375 cells upto 4 uM treated for 4 hrs under dark condition by CM-H2DCFA probe based analysis; format: functional; in short: as §5
G-361 [16] = experiment: Induction of apoptosis in human G361 cells assessed as increase in cleaved BAX level upto 4 uM pretreated for 4 hrs followed by light irradiation of 10 J/cm2 at 414 nm measured after 20 hrs by Western blot analysis; format: functional, cell-based; details: time 24.0 hrs; in short: as §2
[17] = Cytotoxicity against human BJ cells under dark condition measured after 72 hrs by MTT assay; format: toxicity, cell-based; in short: as §1
[18] = Cytotoxicity against ARN-8 cells-derived from human A375 cells pretreated for 4 hrs followed by light irradiation of 10 J/cm2 at 414 nm measured after 68 hrs by MTT assay; format: functional, cell-based; details: ARN-8 cell, light or radiation study; in short: as §1
[19] = Selectivity ratio of EC50 for human G361 cells under dark condition measured after 24 hrs by MTT assay to EC50 for human G361 cells pretreated for 4 hrs followed by light irradiation of 10 J/cm2 at 414 nm measured after 20 hrs by MTT assay; format: functional; in short: as §4
[20] = Induction of singlet oxygen generation in aqueous solution at 5 uM at light irradiation of 10 J/cm2; format: functional
In short: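 Water solutions of compound mixed with SOSG, DHR123 or HPF probe, each at a final 5 µM, without cells or medium. Irradiated with blue light at 10 J/cm² and fluorescence read immediately at 490/525 nm.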

[21] = as §7, with “ARN-8 cells-derived from human A375” for “G361”; format: functional, ARN-8 cell; in short: as §4
ARN-8 cell [22] = experiment: Downregulation of p53 level in human ARN-8 cells-derived from human A375 cells transfected with p53-responsive beta-galactosidase at higher concentration pretreated for 4 hrs followed by light irradiation of 10 J/cm2 at 414 nm measured after 20 hrs by fluorescence based assay; format: functional; details: time 24.0 hrs; in short: as §6

## COc1ccc(/C=C/C2=Nc3ccc4ccccc4c3C2(C)C)cc1[N+](=O)[O-]
[1]
  EC50: 9.2 µM
ARN-8 cell [2]
  Activity: Active
ARN-8 cell [3]
  Activity: Active
G-361 [4]
  Activity: Active
ARN-8 cell [5]
  Activity: Active
[6]
  Ratio EC50: >40
G-361 [7]
  Activity: inactive
G-361 [8]
  EC50: 9 µM
G-361 [9]
  Activity: Active
ARN-8 cell [10]
  Activity: Active
[11]
  Ratio EC50: >=15
[12]
  Ratio EC50: >28
[13]
  EC50: 7.3 µM
G-361 [14]
  Activity: inactive
ARN-8 cell [15]
  Activity: inactive
G-361 [16]
  Activity: Active
[17]
  EC50 at 72 h: 8.3 µM
[18]
  EC50: 0.2 µM
[19]
  Ratio EC50: >=15
[20]
  Activity: inactive
[21]
  Ratio EC50: >28
ARN-8 cell [22]
  Activity: Active
